Reference: ChEMBL document CHEMBL3244142, “Antifungal properties of 2-bromo-3-fluorosuccinic acid esters and related compounds” (1977)
In brackets after ≈: the same amount, converted by molar mass. Activity calls are given as the source filed them. No cut-off for these calls is given here.

Legend:
[1] = test system: Aspergillus niger; assay: Antifungal activity against Aspergillus niger ATCC 1004 at <100 ug/ml at pH 5.6 after 5 days in absence of 10% beef serum; format: functional, organism-based
Procedure, shortened: (§1)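 Agar-dilution MIC in Sabouraud dextrose agar at pH 5.6 or 7.0, with or without 10% beef serum. Plates were incubated at 28 °C for 5 days. MIC is the lowest concentration (µg/mL) giving 100% inhibition. Steps were 1 µg/mL up to 10, 2 µg/mL from 10–20, and 10 µg/mL from 20–100; 100 µg/mL was the top level, and no inhibition there is scored as >100.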

[2] = test system: Mucor mucedo; assay: Antifungal activity against Mucor mucedo ATCC 7941 at <100 ug/ml at pH 5.6 after 20 h in absence of 10% beef serum
[3] = test system: Candida albicans; assay: Antifungal activity against Candida albicans ATCC 10231 at <100 ug/ml at pH 7 after 20 h in presence of 10% beef serum
[4] = test system: Candida albicans; assay: Antifungal activity against Candida albicans ATCC 10231 at <100 ug/ml at pH 5.6 after 20 h in presence of 10% beef serum
[5] = test system: Trichophyton mentagrophytes; assay: Antifungal activity against Trichophyton mentagrophytes ATCC 9129 at <100 ug/ml at pH 5.6 after 5 days in presence of 10% beef serum; format: functional, organism-based; procedure, shortened: as §1
[6] = test system: Trichophyton mentagrophytes; assay: Antifungal activity against Trichophyton mentagrophytes ATCC 9129 at <100 ug/ml at pH 5.6 after 5 days in absence of 10% beef serum; format: functional, organism-based; procedure, shortened: as §1
[7] = test system: Mucor mucedo; assay: Antifungal activity against Mucor mucedo ATCC 7941 at <100 ug/ml at pH 7 after 20 h in presence of 10% beef serum
[8] = test system: Trichophyton mentagrophytes; assay: Antifungal activity against Trichophyton mentagrophytes ATCC 9129 at <100 ug/ml at pH 7 after 5 days in presence of 10% beef serum; format: functional, organism-based; procedure, shortened: as §1
[9] = test system: Candida albicans; assay: Antifungal activity against Candida albicans ATCC 10231 at <100 ug/ml at pH 5.6 after 20 h in absence of 10% beef serum
[10] = test system: Aspergillus niger; assay: Antifungal activity against Aspergillus niger ATCC 1004 at <100 ug/ml at pH 7 after 5 days in presence of 10% beef serum; format: functional, organism-based; procedure, shortened: as §1
[11] = test system: Mucor mucedo; assay: Antifungal activity against Mucor mucedo ATCC 7941 at <100 ug/ml at pH 7 after 20 h in absence of 10% beef serum
[12] = test system: Candida albicans; assay: Antifungal activity against Candida albicans ATCC 10231 at <100 ug/ml at pH 7 after 20 h in absence of 10% beef serum
[13] = test system: Mucor mucedo; assay: Antifungal activity against Mucor mucedo ATCC 7941 at <100 ug/ml at pH 5.6 after 20 h in presence of 10% beef serum
[14] = test system: Trichophyton mentagrophytes; assay: Antifungal activity against Trichophyton mentagrophytes ATCC 9129 at <100 ug/ml at pH 7 after 5 days in absence of 10% beef serum; format: functional, organism-based; procedure, shortened: as §1
[15] = test system: Aspergillus niger; assay: Antifungal activity against Aspergillus niger ATCC 1004 at <100 ug/ml at pH 7 after 5 days in absence of 10% beef serum; format: functional, organism-based; procedure, shortened: as §1
[16] = test system: Aspergillus niger; assay: Antifungal activity against Aspergillus niger ATCC 1004 at <100 ug/ml at pH 5.6 after 5 days in presence of 10% beef serum; format: functional, organism-based; procedure, shortened: as §1
[17] = test system: Candida albicans; assay: Antifungal activity against Candida albicans ATCC 10231 at pH 7 after 20 h in absence of 10% beef serum; details: ATCC 10231, 20 h
[18] = test system: Aspergillus niger; assay: Antifungal activity against Aspergillus niger ATCC 1004 at pH 7 after 5 days in presence of 10% beef serum; format: functional; details: Aspergillus niger, ATCC 1004, 120 h; read-out: MIC; procedure, shortened: as §1
[19] = test system: Candida albicans; assay: Antifungal activity against Candida albicans ATCC 10231 at pH 5.6 after 20 h in presence of 10% beef serum; details: ATCC 10231, 20 h
[20] = test system: Aspergillus niger; assay: Antifungal activity against Aspergillus niger ATCC 1004 at pH 7 after 5 days in absence of 10% beef serum; format: functional; details: Aspergillus niger, ATCC 1004, 120 h; read-out: MIC; procedure, shortened: as §1
[21] = test system: Aspergillus niger; assay: Antifungal activity against Aspergillus niger ATCC 1004 at pH 5.6 after 5 days in absence of 10% beef serum; format: functional; details: Aspergillus niger, ATCC 1004, 120 h; read-out: MIC; procedure, shortened: as §1
[22] = test system: Candida albicans; assay: Antifungal activity against Candida albicans ATCC 10231 at pH 7 after 20 h in presence of 10% beef serum; details: ATCC 10231, 20 h
[23] = test system: Candida albicans; assay: Antifungal activity against Candida albicans ATCC 10231 at pH 5.6 after 20 h in absence of 10% beef serum; details: ATCC 10231, 20 h
[24] = test system: Aspergillus niger; assay: Antifungal activity against Aspergillus niger ATCC 1004 at pH 5.6 after 5 days in presence of 10% beef serum; format: functional; details: Aspergillus niger, ATCC 1004, 120 h; read-out: MIC; procedure, shortened: as §1

Compound	inhibition [1]	inhibition [2]	inhibition [3]	inhibition [4]	inhibition [5]	inhibition [6]	inhibition [7]	inhibition [8]	inhibition [9]	inhibition [10]	inhibition [11]	inhibition [12]	inhibition [13]	inhibition [14]	inhibition [15]	inhibition [16]	also measured
CCCCCCOC(=O)/C=C/C(=O)OCCCCCC	inactive	inactive	inactive	inactive	inactive	inactive	inactive	inactive	inactive	inactive	inactive	inactive	inactive	inactive	inactive	inactive	
CCCCCCOC(=O)[C@@H](F)[C@@H](Br)C(=O)OCCCCCC (relative stereo)	inactive	inactive	inactive	inactive	inactive	inactive	inactive	inactive	inactive	inactive	inactive	inactive	inactive	inactive	inactive	inactive	
COC(=O)C(Br)C(C)F (stereo not given)	inactive	inactive	inactive	inactive	inactive	inactive	inactive	inactive	inactive	inactive	inactive	inactive	inactive	inactive	inactive	inactive	
Nc1nc(=O)[nH]cc1F [FLUCYTOSINE]		inactive			inactive	inactive	inactive	inactive			inactive		inactive	inactive			MIC [17]: 9 µg/mL (≈ 69.7 µM); MIC [18]: 10 µg/mL; MIC [19]: 14 µg/mL; MIC [20]: 7 µg/mL (≈ 54.2 µM); MIC [21]: 9 µg/mL (≈ 69.7 µM); MIC [22]: 14 µg/mL; MIC [23]: 9 µg/mL (≈ 69.7 µM); MIC [24]: 8 µg/mL
CCCCCCOC(=O)[C@H](F)[C@@H](Br)C(=O)OCCCCCC (relative stereo)	inactive	inactive	inactive	inactive	inactive	inactive	inactive	inactive	inactive	inactive	inactive	inactive	inactive	inactive	inactive	inactive	
